Measured values of several laboratories.
Compare with care: the assays were run in different laboratories.
Target: Cytochrome P450 2C19 (CYP2C19, Homo sapiens, UniProt P33261)
Effect on: enzyme activity
Action: inhibitor

Nc1nc(N)c2nc(CNc3ccc(C(=O)c4ccccc4)cc3)cnc2n1
IC50 (luciferase): 25.1 µM

Cc1ccc2nc(-c3ccccc3)c(CNc3ccc(F)cc3)n2c1
IC50: 0.93 µM

CCN(Cc1cnc2nc(N)nc(N)c2n1)c1ccc(C(=O)c2ccccc2)cc1
IC50 (luciferase): 0.282 µM

CCc1cc(/C(C)=N/OCc2ccc(C3CCCCC3)c(C(F)(F)F)c2)ccc1CN1CC(C(=O)O)C1
IC50 (human; liver microsomes; 20 min): > 0.5 µM

O=C(NCCN1CCCC1)c1cc(-c2ccc(CN3CCOCC3)cc2)nc2ccc(F)cc12
IC50 (human; liver microsomes): > 100 µM

C[C@H]1CN(c2n[nH]c3nc(N[C@H]4CC[C@H](NS(=O)(=O)CCC(F)(F)F)CC4)ncc23)CCO1
IC50: > 100 µM

COc1ccc2c(Cc3ccccc3F)c3n(c(=O)c2c1OC)CCc1cc2c(cc1-3)OCO2
IC50: 4.7 µM

CCCN(CCC)CCc1cccc2c1CC(=O)N2
IC50 (fluorescence): > 1000 µM

COc1ccc2c(Cc3ccccc3F)c3[n+](cc2c1OC)CCc1cc2c(cc1-3)OCO2
IC50: > 10 µM

CCCCCNC(=N)N/N=C/c1c[nH]c2ccc(OC)cc12
IC50 (fluorescence): 1.17 µM

C#CCN(Cc1cnc2nc(N)nc(N)c2n1)c1ccc(C(=O)N2CCC(C(=O)OC)CC2)cc1
IC50 (luciferase): 9.77 µM

C=CC(=O)Nc1cc(Nc2nccc(Nc3cc(Cl)c(F)cc3C(C)(C)O)n2)c(OC)cc1N1CC[C@@H](N(C)C)C1
IC50 (human; liver microsomes): > 30 µM
